In general, IC50 refers to the concentration that inhibits the measured activity by half.

In brackets after ≈: the same amount, converted by molar mass.

One test deals with Human alphaherpesvirus 3. The test can be described thus: Inhibitory concentration against VZV strain YS in human embryonic lung (HEL) cell culture. The test is classed as functional.
Conditions: not given
On to `Nc1ncnc2c1ncn2[C@@H]1CO[C@H](CO)[C@@H](O)C1`, for which the MIC is 4 µg/mL (≈ 15.1 µM).

Molecule `Nc1ccn(C2COC(CO)C(O)C2)c(=O)n1` (stereo not drawn) gave an MIC of 0.27 µg/mL (≈ 1.12 µM).

The test system of the next test is Human alphaherpesvirus 1. The experiment in a line: Inhibitory concentration against HSV type 1 strain F in human embryonic skin muscle (ESM) fibroblast cell culture. The test is classed as functional.
Conditions: not given
The procedure, abridged:
(§1)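 Assay in human embryonic skin-muscle (ESM) cells grown in 96-well trays. The value is the concentration that reduces virus-induced cytopathicity by 50%. Single representative experiment.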
In the case of `Nc1ncnc2c1ncn2[C@@H]1CO[C@H](CO)[C@@H](O)C1`, the MIC turned out to be 4 µg/mL (≈ 15.1 µM).

`Nc1ccn(C2COC(CO)C(O)C2)c(=O)n1` (stereo not drawn): the MIC came out at 1 µg/mL (≈ 4.15 µM).

A further test has as its system FM3A. The test can be described thus: Inhibitory concentration required to reduce the growth of murine FM3A cells by 50%. As to conditions: Mus musculus. The test is classed as functional, cell-based. The procedure, abridged:
(§2)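 Cytostatic assay. The value is the concentration that reduces the growth (viability) of the cells by 50%.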
For the molecule `Nc1ncnc2c1ncn2[C@@H]1CO[C@H](CO)[C@@H](O)C1`, it took 97.5 µg/mL (≈ 368 µM) to reach half-maximal inhibition (IC50).

The molecule `Nc1ccn(C2COC(CO)C(O)C2)c(=O)n1` (stereo not drawn) showed an IC50 of 28 µg/mL (≈ 116 µM).

Another test deals with HEL. The experiment in a line: Inhibitory concentration required to inhibit cell growth by 50% in human embryonic lung (HEL) cell culture. It counts as functional.
Conditions: not given
The essentials: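 Uninfected HEL cells grown in 96-well trays. The value is the concentration that reduces cell growth by 50%. Single representative experiment.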
`Nc1ncnc2c1ncn2[C@@H]1CO[C@H](CO)[C@@H](O)C1` came in with an MIC above 50 µg/mL.

With `Nc1ccn(C2COC(CO)C(O)C2)c(=O)n1` (stereo not drawn), the MIC is 2 µg/mL (≈ 8.29 µM).

A further test concerns L1210. The experiment in a line: Inhibitory concentration required to reduce the growth of murine L1210 cells by 50%. The test is classed as functional, cell-based. As to conditions: Mus musculus. The essentials: as §2
The molecule `Nc1ncnc2c1ncn2[C@@H]1CO[C@H](CO)[C@@H](O)C1` had a half-maximal inhibitory concentration (IC50) above 100 µg/mL.

As to `Nc1ccn(C2COC(CO)C(O)C2)c(=O)n1` (stereo not drawn), the IC50 came to 29 µg/mL (≈ 120 µM).

The next test concerns MT4. The experiment in a line: Inhibitory concentration required to reduce the growth of human MT-4 cells by 50%. It counts as functional, cell-based.
Conditions: not given
The procedure, abridged:
as §2
In turn, `Nc1ncnc2c1ncn2[C@@H]1CO[C@H](CO)[C@@H](O)C1` showed an IC50 of 12.5 µg/mL (≈ 47.1 µM).

As for `Nc1ccn(C2COC(CO)C(O)C2)c(=O)n1` (stereo not drawn), half-maximal inhibition (IC50) was put at 1.1 µg/mL (≈ 4.56 µM).

Another test has as its system Human alphaherpesvirus 2. The test can be described thus: Inhibitory concentration against HSV type 2 strain 196 in human embryonic skin muscle (ESM) fibroblast cell culture. It counts as functional.
Conditions: not given
The essentials:
as §1
The molecule `Nc1ncnc2c1ncn2[C@@H]1CO[C@H](CO)[C@@H](O)C1` registered an MIC of 0.04 µg/mL (≈ 0.151 µM).

`Nc1ccn(C2COC(CO)C(O)C2)c(=O)n1` (stereo not drawn) came in with an MIC of 0.02 µg/mL (≈ 0.0829 µM).

The next test has as its system Human alphaherpesvirus 3. The test can be described thus: Inhibitory concentration against VZV strain OKA in human embryonic lung (HEL) cell culture. The test is classed as functional.
Conditions: not given
For `Nc1ncnc2c1ncn2[C@@H]1CO[C@H](CO)[C@@H](O)C1`, the MIC amounted to 4 µg/mL (≈ 15.1 µM).

`Nc1ccn(C2COC(CO)C(O)C2)c(=O)n1` (stereo not drawn) came in with an MIC of 0.04 µg/mL (≈ 0.166 µM).

The next test has as its system Human alphaherpesvirus 2. The experiment in a line: Inhibitory concentration against HSV type 2 strain G in human embryonic skin muscle (ESM) fibroblast cell culture. The test is classed as functional.
Conditions: not given
The essentials:
as §1
The molecule `Nc1ncnc2c1ncn2[C@@H]1CO[C@H](CO)[C@@H](O)C1` showed an MIC of 7 µg/mL (≈ 26.4 µM).

`Nc1ccn(C2COC(CO)C(O)C2)c(=O)n1` (stereo not drawn): the MIC was determined as 0.04 µg/mL (≈ 0.166 µM).

A further test relates to Human alphaherpesvirus 3. The experiment in a line: (§3) Inhibitory concentration against TK-VZV strain YS-R in human embryonic lung (HEL) cell culture. It counts as functional.
Conditions: not given
The essentials:
(§4)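 Plaque-reduction assay in human embryonic lung (HEL) cells grown in 96-well trays. The value is the concentration that reduces virus plaque formation by 50%. Single representative experiment.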
`Nc1ncnc2c1ncn2[C@@H]1CO[C@H](CO)[C@@H](O)C1` yielded an MIC of 3.2 µg/mL (≈ 12.1 µM).

Another test concerns Human immunodeficiency virus 2. The experiment in a line: Inhibitory concentration required to achieve 50% protection of MT-4 cells against cytopathicity of […]. The test is classed as functional, organism-based. As to conditions: Human immunodeficiency virus 2, MT4. The essentials:
(§5)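 MT-4 cells infected with HIV-1 (strain III_B) or HIV-2 (strain ROD). The value is the concentration that protects the cells from virus cytopathicity by 50%.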
(In general: Cytopathic effects are the visible damage that an infection or toxin causes in cultured cells.)
`Nc1ncnc2c1ncn2[C@@H]1CO[C@H](CO)[C@@H](O)C1` returned a 50% inhibitory concentration (IC50) above 4 µg/mL.

Molecule `Nc1ccn(C2COC(CO)C(O)C2)c(=O)n1` (stereo not drawn) showed an IC50 above 0.8 µg/mL.

The subject of the next test is Cytomegalovirus. The test can be described thus: Inhibitory concentration against CMV strain Davis in human embryonic lung (HEL) cell culture. As to conditions: Human betaherpesvirus 5. The test is classed as functional. The procedure, abridged:
as §4
`Nc1ncnc2c1ncn2[C@@H]1CO[C@H](CO)[C@@H](O)C1` returned an MIC above 10 µg/mL.

Turning to `Nc1ccn(C2COC(CO)C(O)C2)c(=O)n1` (stereo not drawn), the MIC is 0.75 µg/mL (≈ 3.11 µM).

Another test relates to Human alphaherpesvirus 1. The experiment in a line: Inhibitory concentration against HSV type 1 strain KOS in human embryonic skin muscle (ESM) fibroblast cell culture. It counts as functional.
Conditions: not given
`Nc1ncnc2c1ncn2[C@@H]1CO[C@H](CO)[C@@H](O)C1` had an MIC of 7 µg/mL (≈ 26.4 µM).

For the molecule `Nc1ccn(C2COC(CO)C(O)C2)c(=O)n1` (stereo not drawn), the MIC was determined as 0.7 µg/mL (≈ 2.9 µM).

Another test concerns MOLT-4. The test can be described thus: Inhibitory concentration required to reduce the growth of human MOLT-4 cells by 50%. It counts as functional, cell-based.
Conditions: not given
The essentials:
as §2
In turn, `Nc1ncnc2c1ncn2[C@@H]1CO[C@H](CO)[C@@H](O)C1` showed an IC50 above 100 µg/mL.

In the case of `Nc1ccn(C2COC(CO)C(O)C2)c(=O)n1` (stereo not drawn), the IC50 is 0.87 µg/mL (≈ 3.61 µM).

The test system of the next test is Human alphaherpesvirus 3. The test can be described thus: Inhibitory concentration against TK-VZV strain 07-1 in human embryonic lung (HEL) cell culture. The test is classed as functional.
Conditions: not given
The molecule `Nc1ncnc2c1ncn2[C@@H]1CO[C@H](CO)[C@@H](O)C1` returned an MIC of 10 µg/mL (≈ 37.7 µM).

For the molecule `Nc1ccn(C2COC(CO)C(O)C2)c(=O)n1` (stereo not drawn), the MIC is 0.75 µg/mL (≈ 3.11 µM).

The subject of a further test is Human immunodeficiency virus 1. The test can be described thus: Inhibitory concentration required to achieve 50% protection of MT-4 cells against cytopathicity of […]. It counts as functional, organism-based. As to conditions: Human immunodeficiency virus 1, MT4. The essentials:
as §5
In turn, `Nc1ncnc2c1ncn2[C@@H]1CO[C@H](CO)[C@@H](O)C1` gave a concentration for half-maximal inhibition (IC50) above 4 µg/mL.

Turning to `Nc1ccn(C2COC(CO)C(O)C2)c(=O)n1` (stereo not drawn), the half-maximal inhibitory concentration (IC50) was above 0.8 µg/mL.

For a further test, the system named is Human alphaherpesvirus 1. The test can be described thus: Inhibitory concentration against HSV type 1 strain Mc Intyre in human embryonic skin muscle (ESM) fibroblast cell culture. It counts as functional.
Conditions: not given
The essentials:
as §1
In turn, `Nc1ncnc2c1ncn2[C@@H]1CO[C@H](CO)[C@@H](O)C1` registered an MIC of 20 µg/mL (≈ 75.4 µM).

Turning to `Nc1ccn(C2COC(CO)C(O)C2)c(=O)n1` (stereo not drawn), the MIC turned out to be 2 µg/mL (≈ 8.29 µM).

The subject of the next test is ESM. The test can be described thus: Inhibitory concentration required for morphologic alteration in normal cell in human embryonic skin muscle (ESM) fibroblast cell culture. It counts as functional.
Conditions: not given
The essentials:
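Uninfected ESM cells in 96-well trays, examined under the microscope. The value is the minimal concentration that causes a detectable change in normal cell morphology. Tested up to 400 μg/mL. Single representative experiment.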
`Nc1ncnc2c1ncn2[C@@H]1CO[C@H](CO)[C@@H](O)C1` registered an MIC above 400 µg/mL.

In the case of `Nc1ccn(C2COC(CO)C(O)C2)c(=O)n1` (stereo not drawn), the MIC was above 400 µg/mL.

The next test relates to Human alphaherpesvirus 1. The experiment in a line: Inhibitory concentration against TK-HSV type 1 strain B2006 in human embryonic skin muscle (ESM) fibroblast cell culture. The test is classed as functional.
Conditions: not given
The procedure, abridged:
as §1
`Nc1ncnc2c1ncn2[C@@H]1CO[C@H](CO)[C@@H](O)C1` displayed an MIC of 150 µg/mL (≈ 565 µM).

In turn, `Nc1ccn(C2COC(CO)C(O)C2)c(=O)n1` (stereo not drawn) displayed an MIC of 4 µg/mL (≈ 16.6 µM).

In another test the test system is Human alphaherpesvirus 2. The experiment in a line: Inhibitory concentration against HSV type 2 strain Lyons in human embryonic skin muscle (ESM) fibroblast cell culture.
Conditions: not given
The test is classed as functional. The essentials: as §1
On to `Nc1ncnc2c1ncn2[C@@H]1CO[C@H](CO)[C@@H](O)C1`, for which the MIC stood at 1 µg/mL (≈ 3.77 µM).

For the molecule `Nc1ccn(C2COC(CO)C(O)C2)c(=O)n1` (stereo not drawn), the MIC stood at 0.02 µg/mL (≈ 0.0829 µM).

The next test has as its system Cytomegalovirus. The experiment in a line: Inhibitory concentration against CMV strain AD169 in human embryonic lung (HEL) cell culture. It counts as functional. As to conditions: Human betaherpesvirus 5. The essentials: as §4
`Nc1ncnc2c1ncn2[C@@H]1CO[C@H](CO)[C@@H](O)C1` displayed an MIC above 10 µg/mL.

Molecule `Nc1ccn(C2COC(CO)C(O)C2)c(=O)n1` (stereo not drawn) showed an MIC of 0.64 µg/mL (≈ 2.65 µM).

A further test has as its system Vaccinia virus. The test can be described thus: Inhibitory concentration against VV in human embryonic skin muscle (ESM) fibroblast cell culture. The test is classed as functional. As to conditions: Orthopoxvirus vaccinia.
`Nc1ncnc2c1ncn2[C@@H]1CO[C@H](CO)[C@@H](O)C1` displayed an MIC of 40 µg/mL (≈ 151 µM).

`Nc1ccn(C2COC(CO)C(O)C2)c(=O)n1` (stereo not drawn) had an MIC of 2 µg/mL (≈ 8.29 µM).

The test system of a further test is Vesicular stomatitis virus. The experiment in a line: Inhibitory concentration against VSV in human embryonic skin muscle (ESM) fibroblast cell culture.
Conditions: not given
It counts as functional.
In turn, `Nc1ncnc2c1ncn2[C@@H]1CO[C@H](CO)[C@@H](O)C1` came in with an MIC above 200 µg/mL.

Regarding `Nc1ccn(C2COC(CO)C(O)C2)c(=O)n1` (stereo not drawn), the MIC is above 400 µg/mL.

A further test has as its system CCRF-CEM. The test can be described thus: Inhibitory concentration required to reduce the growth of human CEM cells by 50%. The test is classed as functional, cell-based.
Conditions: not given
The essentials:
as §2
`Nc1ncnc2c1ncn2[C@@H]1CO[C@H](CO)[C@@H](O)C1` had a concentration for half-maximal inhibition (IC50) above 100 µg/mL.

With `Nc1ccn(C2COC(CO)C(O)C2)c(=O)n1` (stereo not drawn), 1.4 µg/mL (≈ 5.8 µM) corresponded to half-maximal inhibition (IC50).

In a further test the test system is Human alphaherpesvirus 3. The description is as §3. The test is classed as functional.
Conditions: not given
The molecule `Nc1ccn(C2COC(CO)C(O)C2)c(=O)n1` (stereo not drawn) gave an MIC of 0.64 µg/mL (≈ 2.65 µM).

The values are drawn from ChEMBL document CHEMBL1126736, “Synthesis and antiherpes virus activity of 1,5-anhydrohexitol nucleosides” (J Med Chem, 1993).
